Among the data in ChEMBL document CHEMBL1156108, “Synthesis and biological evaluation of p38alpha kinase-targeting dialkynylimidazoles” (Bioorg Med Chem Lett, 2009) are inhibition, IC50 and Ratio IC50 values, retold here.

What is called inhibition is the relative decrease from the control value, in per cent. The term IC50 denotes the concentration that inhibits the measured activity by half.

Data set [1] has as its target Insulin-like growth factor 1 receptor (Homo sapiens) (UniProt P08069). Briefly: Inhibition of human IGF1R at 20 uM by FRET assay.
For data set [2], the target named is Serine/threonine-protein kinase mTOR (Homo sapiens) (UniProt P42345). Briefly: Inhibition of human FRAP1 at 20 uM by FRET assay.
Data set [3] addresses Cyclin-dependent kinase 1/cyclin B (Homo sapiens) (UniProt P06493+P14635+Q8WWL7+O95067). Briefly: Inhibition of human CDK1/cyclin B at 20 uM by FRET assay. The data set is classed as protein-complex assay.
Data set [4] addresses Tyrosine-protein kinase ABL1 (Homo sapiens) (UniProt P00519). Briefly: Inhibition of human ABL1 at 20 uM by FRET assay.
The target in data set [5] is Vascular endothelial growth factor receptor 2 (Homo sapiens) (UniProt P35968). Description: Inhibition of human KDR at 20 uM by FRET assay.
In data set [6] the target is cAMP-dependent protein kinase catalytic subunit alpha (Homo sapiens) (UniProt P17612). Briefly: Inhibition of human PRKACA at 20 uM by FRET assay.
Data set [7] deals with Platelet-derived growth factor receptor beta (Homo sapiens) (UniProt P09619). Briefly: Inhibition of human PDGFRbeta at 20 uM by FRET assay.
Data set [8] concerns the target Proto-oncogene tyrosine-protein kinase receptor Ret (Homo sapiens) (UniProt P07949). Description: Inhibition of human RET at 20 uM by FRET assay.
Data set [9] deals with T1, Mitogen-activated protein kinase 14 (Homo sapiens, UniProt Q16539). Briefly: Inhibition of p38alpha at 10 uM by FRET assay. A digest of the protocol:
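Single-concentration screen against p38α, read at a fixed 60 min time-point. Reported as percent inhibition from tests run in duplicate.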

Data set [10] concerns the target Activin receptor type-1B (Homo sapiens) (UniProt P36896). Description: Inhibition of human ALK4 at 20 uM by FRET assay.
The target in data set [11] is Ribosomal protein S6 kinase alpha-3 (Homo sapiens) (UniProt P51812). Description: Inhibition of human RPS6KA3 at 20 uM by FRET assay.
In data set [12] the target is Serine/threonine-protein kinase PLK1 (Homo sapiens) (UniProt P53350). Description: Inhibition of human PLK1 at 20 uM by FRET assay.
Data set [13] has as its target T2, Mitogen-activated protein kinase kinase kinase kinase 4 (Homo sapiens, UniProt O95819). Briefly: Inhibition of human MAP4K4 at 20 uM by FRET assay.
In data set [14] the target is RAF proto-oncogene serine/threonine-protein kinase (Homo sapiens) (UniProt P04049). Description: Inhibition of human RAF1 at 20 uM by FRET assay.
Data set [15] addresses High affinity nerve growth factor receptor (Homo sapiens) (UniProt P04629). Briefly: Inhibition of human NTRK1 at 20 uM by FRET assay.
Data set [16] deals with Tyrosine-protein kinase JAK3 (Homo sapiens) (UniProt P52333). Description: Inhibition of human JAK3 at 20 uM by FRET assay.
Data set [17] addresses Mitogen-activated protein kinase 8 (Homo sapiens) (UniProt P45983). Briefly: Inhibition of human JNK1 at 20 uM by FRET assay.
Data set [18] deals with Angiopoietin-1 receptor (Homo sapiens) (UniProt Q02763). Description: Inhibition of human TEK at 20 uM by FRET assay.
In data set [19] the target is Epidermal growth factor receptor (Homo sapiens) (UniProt P00533). Description: Inhibition of human EGFR at 20 uM by FRET assay.
Data set [20] addresses Dual specificity tyrosine-phosphorylation-regulated kinase 3 (Homo sapiens) (UniProt O43781). Description: Inhibition of human DYRK3 at 20 uM by FRET assay.
In data set [21] the target is Serine/threonine-protein kinase pim-1 (Homo sapiens) (UniProt P11309). Description: Inhibition of human PIM1 at 20 uM by FRET assay.
Data set [22] addresses Mitogen-activated protein kinase 12 (Homo sapiens) (UniProt P53778). Briefly: Inhibition of human p38-gamma at 20 uM by FRET assay.
Data set [23] addresses Mitogen-activated protein kinase 9 (Homo sapiens) (UniProt P45984). Description: Inhibition of human JNK2 at 20 uM by FRET assay.
Data set [24] has as its target Interleukin-1 receptor-associated kinase 4 (Homo sapiens) (UniProt Q9NWZ3). Briefly: Inhibition of human IRAK4 at 20 uM by FRET assay.
Data set [25] deals with Glycogen synthase kinase-3 beta (Homo sapiens) (UniProt P49841). Description: Inhibition of human GSK3-beta at 20 uM by FRET assay.
Data set [26] deals with Mitogen-activated protein kinase 13 (Homo sapiens) (UniProt O15264). Description: Inhibition of human p38delta at 20 uM by FRET assay. Summed up:
(§1)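 Single-point screen at one fixed concentration, run across a panel of 53 additional human kinases, which includes this enzyme.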

Data set [27] concerns the target Mitogen-activated protein kinase 11 (Homo sapiens, UniProt Q15759). Briefly: Inhibition of p38beta by FRET assay.
In data set [28] the target is Proto-oncogene tyrosine-protein kinase Src (Homo sapiens) (UniProt P12931). Briefly: Inhibition of human SRC at 20 uM by FRET assay.
Data set [29] deals with Serine/threonine-protein kinase Chk1 (Homo sapiens) (UniProt O14757). Briefly: Inhibition of human CHK1 at 20 uM by FRET assay.
Data set [30] deals with Dual specificity mitogen-activated protein kinase kinase 1 (Homo sapiens) (UniProt Q02750). Briefly: Inhibition of human MEK1 at 20 uM by FRET assay.
Data set [31] addresses Ribosomal protein S6 kinase beta-1 (Homo sapiens) (UniProt P23443). Description: Inhibition of human p70S6K at 20 uM by FRET assay. Summed up: as §1
Data set [32] concerns the target Casein kinase I isoform gamma-2 (Homo sapiens) (UniProt P78368). Briefly: Inhibition of human CK1gamma2 at 20 uM by FRET assay.
The target in data set [33] is Mitogen-activated protein kinase 1 (Homo sapiens) (UniProt P28482). Description: Inhibition of human ERK2 at 20 uM by FRET assay.
For data set [34], the target named is Receptor-type tyrosine-protein kinase FLT3 (Homo sapiens) (UniProt P36888). Description: Inhibition of human FLT3 at 20 uM by FRET assay.
Data set [35] has as its target Inhibitor of nuclear factor kappa-B kinase subunit beta (Homo sapiens) (UniProt O14920). Briefly: Inhibition of human IKK-beta at 20 uM by FRET assay.
The target in data set [36] is MAP kinase-activated protein kinase 2 (Homo sapiens) (UniProt P49137). Briefly: Inhibition of human MAPKAPK2 at 20 uM by FRET assay.
Data set [37] addresses Insulin receptor (Homo sapiens) (UniProt P06213). Description: Inhibition of human INSR at 20 uM by FRET assay.
In data set [38] the target is Hepatocyte growth factor receptor (Homo sapiens) (UniProt P08581). Description: Inhibition of human MET at 20 uM by FRET assay.
The target in data set [39] is Rho-associated protein kinase 1 (Homo sapiens) (UniProt Q13464). Briefly: Inhibition of human ROCK1 at 20 uM by FRET assay.
Data set [40] deals with Tyrosine-protein kinase Lck (Homo sapiens) (UniProt P06239). Briefly: Inhibition of human LCK at 20 uM by FRET assay.
Data set [41] has as its target Tyrosine-protein kinase SYK (Homo sapiens) (UniProt P43405). Briefly: Inhibition of human SYK at 20 uM by FRET assay.
Data set [42] addresses Serine/threonine-protein kinase Nek1 (Homo sapiens) (UniProt Q96PY6). Briefly: Inhibition of human NEK1 at 20 uM by FRET assay.
Data set [43] deals with T1, Mitogen-activated protein kinase 14. Briefly: Inhibition of p38alpha by FRET assay.
Data set [44] has as its target Serine/threonine-protein kinase MARK2 (Homo sapiens) (UniProt Q7KZI7). Briefly: Inhibition of human MARK2 at 20 uM by FRET assay.
Data set [45] concerns the target Protein kinase C beta type (Homo sapiens) (UniProt P05771). Briefly: Inhibition of human PKCbeta1 at 20 uM by FRET assay.
Data set [46] addresses T2, Mitogen-activated protein kinase kinase kinase kinase 4. Briefly: Inhibition of human MAP4K4 by FRET assay.
Target sequence in this assay (O95819 whole entry): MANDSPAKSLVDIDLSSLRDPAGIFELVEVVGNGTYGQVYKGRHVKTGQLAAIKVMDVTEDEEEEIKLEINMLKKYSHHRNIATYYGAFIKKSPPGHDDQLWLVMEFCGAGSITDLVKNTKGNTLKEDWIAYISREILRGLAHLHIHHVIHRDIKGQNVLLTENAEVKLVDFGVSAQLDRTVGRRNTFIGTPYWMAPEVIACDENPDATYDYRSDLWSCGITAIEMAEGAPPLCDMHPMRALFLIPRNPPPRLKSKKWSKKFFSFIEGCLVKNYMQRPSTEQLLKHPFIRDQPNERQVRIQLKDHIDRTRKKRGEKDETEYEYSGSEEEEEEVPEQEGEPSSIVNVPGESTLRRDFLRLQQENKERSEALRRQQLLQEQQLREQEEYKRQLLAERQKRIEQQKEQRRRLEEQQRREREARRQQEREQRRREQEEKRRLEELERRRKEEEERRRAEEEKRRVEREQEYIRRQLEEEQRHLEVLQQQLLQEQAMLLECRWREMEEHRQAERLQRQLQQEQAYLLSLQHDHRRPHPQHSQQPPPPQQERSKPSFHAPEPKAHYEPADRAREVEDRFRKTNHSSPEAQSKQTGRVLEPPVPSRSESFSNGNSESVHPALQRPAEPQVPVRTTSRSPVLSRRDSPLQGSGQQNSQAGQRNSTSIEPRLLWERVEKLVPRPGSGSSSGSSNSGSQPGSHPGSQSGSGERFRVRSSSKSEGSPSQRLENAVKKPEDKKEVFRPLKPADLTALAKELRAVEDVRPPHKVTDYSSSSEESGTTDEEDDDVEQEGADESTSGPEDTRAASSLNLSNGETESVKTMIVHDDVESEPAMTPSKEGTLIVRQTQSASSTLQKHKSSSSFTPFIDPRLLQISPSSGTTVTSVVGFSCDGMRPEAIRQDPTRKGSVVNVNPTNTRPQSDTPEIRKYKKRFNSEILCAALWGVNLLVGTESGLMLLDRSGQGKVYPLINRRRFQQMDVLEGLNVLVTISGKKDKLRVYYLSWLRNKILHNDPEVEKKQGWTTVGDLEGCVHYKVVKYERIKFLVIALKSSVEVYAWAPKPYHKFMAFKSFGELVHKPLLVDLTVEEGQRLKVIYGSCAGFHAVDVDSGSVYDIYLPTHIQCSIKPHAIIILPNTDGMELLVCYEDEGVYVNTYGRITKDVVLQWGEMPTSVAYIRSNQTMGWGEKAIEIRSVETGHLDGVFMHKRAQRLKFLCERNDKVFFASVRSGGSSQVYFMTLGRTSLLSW
The target of data set [47] is Serine/threonine-protein kinase PAK 4 (Homo sapiens) (UniProt O96013). Briefly: Inhibition of human PAK4 at 20 uM by FRET assay.
The target in data set [48] is Ephrin type-A receptor 2 (Homo sapiens) (UniProt P29317). Briefly: Inhibition of human EPHA2 at 20 uM by FRET assay.
The target of data set [49] is Casein kinase II subunit alpha (Homo sapiens) (UniProt P68400). Description: Inhibition of human CK2alpha1 at 20 uM by FRET assay.
Data set [50] concerns the target CYP2D6 (Homo sapiens, UniProt P10635). Briefly: Inhibition of CYP2D6 at 10 uM. The data set is classed as ADME.
Data set [51] addresses Receptor tyrosine-protein kinase erbB-2 (Homo sapiens) (UniProt P04626). Briefly: Inhibition of human ERBB2 at 20 uM by FRET assay.
For data set [52], the target named is Fibroblast growth factor receptor 1 (Homo sapiens) (UniProt P11362). Description: Inhibition of human FGFR1 at 20 uM by FRET assay.
Data set [53] addresses Tyrosine-protein kinase BTK (Homo sapiens) (UniProt Q06187). Briefly: Inhibition of human BTK at 20 uM by FRET assay.
Data set [54] concerns the target Mast/stem cell growth factor receptor Kit (Homo sapiens) (UniProt P10721). Description: Inhibition of human KIT at 20 uM by FRET assay.
Data set [55] has as its target RAC-alpha serine/threonine-protein kinase (Homo sapiens) (UniProt P31749). Description: Inhibition of human AKT1 at 20 uM by FRET assay.
Data set [56] concerns the target Aurora kinase A (Homo sapiens) (UniProt O14965). Briefly: Inhibition of human Aurora A at 20 uM by FRET assay.
The nature of data set [57]: Selectivity ratio for IC50 of p38alpha to IC50 of p38beta.

T1 sequence (Q16539 whole entry): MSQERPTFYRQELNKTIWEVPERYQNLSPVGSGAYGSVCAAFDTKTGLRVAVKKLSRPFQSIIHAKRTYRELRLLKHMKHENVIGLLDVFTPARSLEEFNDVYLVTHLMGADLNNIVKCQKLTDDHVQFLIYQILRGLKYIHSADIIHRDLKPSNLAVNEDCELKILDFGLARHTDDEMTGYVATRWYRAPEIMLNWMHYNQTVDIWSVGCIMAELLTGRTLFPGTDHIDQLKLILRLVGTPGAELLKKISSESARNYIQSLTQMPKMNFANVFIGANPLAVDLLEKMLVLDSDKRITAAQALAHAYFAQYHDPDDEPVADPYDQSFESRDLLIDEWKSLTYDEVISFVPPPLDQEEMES
CYP2D6, sequence (P10635 whole entry): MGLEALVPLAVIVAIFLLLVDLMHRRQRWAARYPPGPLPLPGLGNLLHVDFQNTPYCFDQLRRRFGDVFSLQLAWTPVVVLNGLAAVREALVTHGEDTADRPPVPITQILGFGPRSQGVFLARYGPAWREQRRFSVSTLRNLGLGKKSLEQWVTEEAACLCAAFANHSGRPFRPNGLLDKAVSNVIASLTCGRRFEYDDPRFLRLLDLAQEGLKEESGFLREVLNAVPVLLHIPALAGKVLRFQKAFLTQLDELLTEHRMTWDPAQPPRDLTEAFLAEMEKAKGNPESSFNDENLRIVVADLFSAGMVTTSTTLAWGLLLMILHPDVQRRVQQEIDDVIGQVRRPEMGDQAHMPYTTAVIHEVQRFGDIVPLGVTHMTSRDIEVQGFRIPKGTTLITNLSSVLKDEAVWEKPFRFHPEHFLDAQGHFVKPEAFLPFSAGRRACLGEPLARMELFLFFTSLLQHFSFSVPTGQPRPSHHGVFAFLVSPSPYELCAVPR
Serine/threonine-protein kinase PLK1 (Homo sapiens), sequence (P53350 whole entry): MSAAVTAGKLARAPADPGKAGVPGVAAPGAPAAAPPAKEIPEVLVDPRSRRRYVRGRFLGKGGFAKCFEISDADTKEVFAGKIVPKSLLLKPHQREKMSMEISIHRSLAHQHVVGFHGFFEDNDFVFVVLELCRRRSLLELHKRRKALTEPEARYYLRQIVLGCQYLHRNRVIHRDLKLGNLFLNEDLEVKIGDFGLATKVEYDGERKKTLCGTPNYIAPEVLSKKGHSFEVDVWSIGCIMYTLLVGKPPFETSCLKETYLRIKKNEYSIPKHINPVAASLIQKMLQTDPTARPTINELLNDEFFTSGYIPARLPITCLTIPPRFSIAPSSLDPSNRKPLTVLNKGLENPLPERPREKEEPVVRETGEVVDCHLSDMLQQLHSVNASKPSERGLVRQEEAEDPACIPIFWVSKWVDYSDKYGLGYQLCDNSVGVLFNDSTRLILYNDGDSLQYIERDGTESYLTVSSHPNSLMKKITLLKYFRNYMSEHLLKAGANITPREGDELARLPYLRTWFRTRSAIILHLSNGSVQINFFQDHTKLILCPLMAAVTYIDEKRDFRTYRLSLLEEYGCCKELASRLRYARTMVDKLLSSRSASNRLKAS
Dual specificity tyrosine-phosphorylation-regulated kinase 3 (Homo sapiens), sequence (O43781 whole entry): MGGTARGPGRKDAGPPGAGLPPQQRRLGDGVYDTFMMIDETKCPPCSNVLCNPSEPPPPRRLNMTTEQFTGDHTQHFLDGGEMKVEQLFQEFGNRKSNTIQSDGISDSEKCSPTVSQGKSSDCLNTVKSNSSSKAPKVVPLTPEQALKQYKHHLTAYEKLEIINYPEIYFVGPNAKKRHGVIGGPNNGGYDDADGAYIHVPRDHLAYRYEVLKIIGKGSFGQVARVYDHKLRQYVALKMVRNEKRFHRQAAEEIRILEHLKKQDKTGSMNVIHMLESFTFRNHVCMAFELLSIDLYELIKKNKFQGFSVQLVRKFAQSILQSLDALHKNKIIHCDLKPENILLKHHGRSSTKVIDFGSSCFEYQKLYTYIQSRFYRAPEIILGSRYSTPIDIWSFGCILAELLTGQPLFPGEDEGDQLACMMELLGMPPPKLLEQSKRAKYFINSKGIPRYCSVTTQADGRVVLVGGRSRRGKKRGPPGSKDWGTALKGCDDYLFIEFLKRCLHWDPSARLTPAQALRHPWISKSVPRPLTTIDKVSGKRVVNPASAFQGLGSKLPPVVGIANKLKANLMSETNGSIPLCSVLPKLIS
Proto-oncogene tyrosine-protein kinase Src (Homo sapiens), sequence (P12931 2-536 limits assumed): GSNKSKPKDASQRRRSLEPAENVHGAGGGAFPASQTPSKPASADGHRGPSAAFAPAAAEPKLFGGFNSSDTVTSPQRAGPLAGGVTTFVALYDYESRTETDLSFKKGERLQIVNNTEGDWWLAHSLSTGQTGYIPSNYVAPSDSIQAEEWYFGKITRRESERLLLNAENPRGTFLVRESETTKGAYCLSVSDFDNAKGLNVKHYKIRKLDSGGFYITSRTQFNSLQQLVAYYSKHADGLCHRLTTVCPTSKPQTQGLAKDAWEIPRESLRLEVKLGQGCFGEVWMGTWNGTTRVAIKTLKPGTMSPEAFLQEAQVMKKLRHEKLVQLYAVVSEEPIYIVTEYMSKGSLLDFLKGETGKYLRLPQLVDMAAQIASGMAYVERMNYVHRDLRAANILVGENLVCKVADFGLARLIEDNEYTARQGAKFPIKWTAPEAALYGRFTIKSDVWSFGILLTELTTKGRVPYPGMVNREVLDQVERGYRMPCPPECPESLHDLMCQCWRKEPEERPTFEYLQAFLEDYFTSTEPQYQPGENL
RAF proto-oncogene serine/threonine-protein kinase (Homo sapiens), sequence (P04049 whole entry): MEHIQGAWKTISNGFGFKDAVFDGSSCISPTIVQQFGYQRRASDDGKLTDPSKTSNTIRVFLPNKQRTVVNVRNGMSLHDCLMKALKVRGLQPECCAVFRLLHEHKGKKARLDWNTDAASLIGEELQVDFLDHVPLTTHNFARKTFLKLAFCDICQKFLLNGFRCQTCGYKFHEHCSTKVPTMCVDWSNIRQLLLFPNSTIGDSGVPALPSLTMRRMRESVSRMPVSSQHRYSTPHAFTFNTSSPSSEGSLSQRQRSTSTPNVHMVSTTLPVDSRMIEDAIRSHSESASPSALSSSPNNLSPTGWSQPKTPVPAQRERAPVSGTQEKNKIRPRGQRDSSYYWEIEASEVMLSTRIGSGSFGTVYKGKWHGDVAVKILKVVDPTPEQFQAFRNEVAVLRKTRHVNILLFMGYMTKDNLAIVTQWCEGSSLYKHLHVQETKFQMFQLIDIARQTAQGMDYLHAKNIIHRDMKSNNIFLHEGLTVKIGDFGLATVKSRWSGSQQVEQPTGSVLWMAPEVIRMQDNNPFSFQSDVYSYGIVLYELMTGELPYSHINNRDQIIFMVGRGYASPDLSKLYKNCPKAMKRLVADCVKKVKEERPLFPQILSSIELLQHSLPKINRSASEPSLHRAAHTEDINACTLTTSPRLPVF
Casein kinase II subunit alpha (Homo sapiens), sequence (P68400 whole entry, looked up): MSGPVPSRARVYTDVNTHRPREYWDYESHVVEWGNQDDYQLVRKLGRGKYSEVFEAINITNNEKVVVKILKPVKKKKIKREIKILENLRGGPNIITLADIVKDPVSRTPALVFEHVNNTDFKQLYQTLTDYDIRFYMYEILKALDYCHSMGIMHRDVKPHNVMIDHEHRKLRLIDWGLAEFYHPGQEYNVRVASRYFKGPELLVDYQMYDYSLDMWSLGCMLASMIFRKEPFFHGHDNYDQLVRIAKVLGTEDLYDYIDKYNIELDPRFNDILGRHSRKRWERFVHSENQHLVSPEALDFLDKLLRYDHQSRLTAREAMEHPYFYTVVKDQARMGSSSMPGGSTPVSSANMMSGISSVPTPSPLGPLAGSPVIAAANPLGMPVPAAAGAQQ

As to `C#Cn1c(C#CCCO)nc(-c2ccc(F)cc2)c1-c1ccncc1`, the inhibition in data set [1] is -1%; in [2], 6%; in [3], 3%; in data set [4], 15%; in [5], 36%; in [6], 50%. For the same compound, the inhibition was determined as 10% in [7]; 21% in [8]; 100% in data set [9]; 72% in data set [10]; 0% in data set [11]; 7% in data set [12]. The inhibition turned out to be 92% in [13]; 82% in data set [14]; 1% in [15]; 4% in data set [16]; 21% in data set [17]; 5% in [18]. The inhibition worked out at 84% in data set [19]; 8% in data set [20]; 3% in [21]; 14% in [22]; 88% in data set [23]; 1% in data set [24]. Also, the inhibition in data set [25] stood at 44%; in data set [26], 12%; in data set [28], 27%; in data set [29], 5%; in data set [30], 10%; in data set [31] it was 7%. For the same compound, the inhibition stood at 36% in data set [32]; 6% in [33]; 17% in [34]; 5% in data set [35]; 3% in data set [36]; 7% in data set [37]. Further, the inhibition in [38] is 11%; in data set [39], 15%; in data set [40], 48%; in data set [41] it was 3%; in [42], 11%; in [44] it was 14%. For the same compound, the inhibition in data set [45] came out at 80%; in data set [47], 8%; in [48], 23%; in data set [49] it was 3%; in data set [51] it was 41%; in [52], 8%. Further, the inhibition in [53] amounted to 9%; in data set [54] it was 5%; in [55], 29%; in data set [56], 7%. Further, the IC50 was determined as 5.4 µM in [27], 200 nM in [43] and 4.2 µM in data set [46]. Besides, the inhibition at 10 µM in data set [50] amounted to 4%. Also, in data set [57], the Ratio IC50 was above 25.

In the case of `OCC#Cc1nc(-c2ccc(F)cc2)c(-c2ccncc2)n1C#Cc1ccccc1`, the inhibition in data set [9] came out at 83%.

`OCCc1cc(Cl)n2c(-c3ccncc3)c(-c3ccc(F)cc3)nc2c1`: the IC50 in [43] was determined as 370 nM.

`C#Cc1nc(-c2ccncc2)c(-c2ccc(F)cc2)n1C#Cc1ccccc1`: the inhibition in data set [9] was found to be 19%.

Turning to `C#Cc1nc(-c2ccc(F)cc2)c(-c2ccncc2)n1C#Cc1ccccc1`, the inhibition in data set [9] was found to be 28%.

Regarding `OCCC#Cc1nc(-c2ccc(F)cc2)c(-c2ccncc2)n1C#Cc1ccccc1`, the inhibition in data set [9] was 75%.

With `OCC#Cc1nc(-c2ccncc2)c(-c2ccc(F)cc2)n1C#Cc1ccccc1`, the inhibition in data set [9] was found to be 63%.

With `C[S+]([O-])c1ccc(-c2nc(-c3ccncc3)c(-c3ccc(F)cc3)[nH]2)cc1` (stereo not given) [SB-203580], the inhibition at 10 µM in data set [50] stood at 78%.

Consider `OCCC#Cc1nc(-c2ccncc2)c(-c2ccc(F)cc2)n1C#Cc1ccccc1`, for which, in [9], the inhibition turned out to be 53%.
